Experiments:
[1] = tested on: CHO; test: In vitro 50% cell growth inhibition by the co mpound in CHO cells with 5 mM DFMO addition; format: functional, cell-based; details: Cricetulus griseus
In short: (§1)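 CHO or CHO-MG cells were plated at 2 × 10^3 cells/mL and incubated overnight. Conjugates and 5 mM DFMO were then added together, with 2 mM aminoguanidine present, for 48 h. MTT absorbance at 540 nm was expressed relative to DFMO-treated controls. The value is the concentration inhibiting growth 25% or 50%.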

[2] = tested on: L1210; test: Cellular uptake of conjugates in L1210 cells (control) at a concentration of 0.5 uM (+/-15% SEM); format: functional, cell-based; details: Mus musculus
In short: (§2)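 L1210 cells were seeded at 2 × 10^5 cells/mL with conjugate added at seeding, in medium containing 2 mM aminoguanidine, and cultured 24 h. Washed cells were extracted in 0.2 N HClO4/2 M NaCl for 16 h at 4 °C. Intracellular conjugate was quantified by fluorimetry and expressed as nmol/mg protein. Mean of three determinations (±15%).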

[3] = Ratio of cellular uptake in CHO cells to that of CHO-MG cells.; format: functional
[4] = tested on: CHO; test: In vitro 25% cell growth inhibition by the compound in CHO cells with 5 mM DFMO addition; format: functional; details: Cricetulus griseus; in short: as §1
[5] = tested on: L1210; test: In vitro 50% cell growth inhibition by the compound in L1210 cells with 5 mM DFMO addition; format: functional, cell-based; details: Mus musculus
In short: (§3)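 L1210 cells were seeded at 5 × 10^4 cells/mL, and conjugate plus 5 mM DFMO were added at seeding with 2 mM aminoguanidine present. After 48 h, growth was read by MTT at 540 nm relative to DFMO-only controls.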

[6] = tested on: L1210; test: Cellular uptake of conjugates in L1210 cells pretreated with 5 mM DFMO at a concentration of 0.5 uM (+/-15% SEM); format: functional, cell-based; details: Mus musculus
In short: (§4)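 L1210 cells were seeded at 10^5 cells/mL in medium with 5 mM DFMO, and conjugates were added 24 h later. Cells were harvested after a further 24 h, extracted in 0.2 N HClO4/2 M NaCl and assayed by fluorimetry, expressed per mg protein. Mean of three determinations (±15%).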

[7] = tested on: CHO; test: In vitro 50% cell growth inhibition by the compound in CHO cells; format: functional, cell-based; details: Cricetulus griseus
In short: (§5)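 CHO or CHO-MG cells were trypsinized and plated singly at 2 × 10^3 cells/mL in RPMI 1640/10% FCS with 2 mM aminoguanidine (proline for CHO-MG). Conjugates were added after overnight incubation, with 48 h exposure. Growth was read by MTT formazan absorbance at 540 nm relative to untreated controls. The value is the concentration giving 25% or 50% growth inhibition.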

[8] = tested on: L1210; test: In vitro 50% cell growth inhibition by the compound in L1210 cells; format: functional, cell-based; details: Mus musculus
In short: (§6)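 L1210 cells were seeded at 5 × 10^4 cells/mL with conjugate added at seeding, in medium with 2 mM aminoguanidine, for 48 h exposure. Growth was measured by MTT absorbance at 540 nm relative to untreated controls.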

[9] = tested on: L1210; test: In vitro 25% cell growth inhibition by the compound in L1210 cells with 5 mM DFMO addition; format: functional; details: Mus musculus; in short: as §3
[10] = tested on: CHO-MG; test: In vitro 50% cell growth inhibition by the compound in CHO-MG cells with 5 mM DFMO addition; format: functional, cell-based; details: Cricetulus griseus; in short: as §1
[11] = tested on: CHO-MG; test: In vitro 50% cell growth inhibition by the compound in CHO-MG cells; format: functional, cell-based; details: Cricetulus griseus; in short: as §5
[12] = tested on: L1210; test: Cellular uptake of conjugates in L1210 cells in presence of 500 uM SPD at a concentration of 1 uM (+/-15% SEM); format: functional, cell-based; details: Mus musculus
In short: (§7)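 Same as the L1210 uptake assay: seeded at 2 × 10^5 cells/mL, conjugate plus 500 μM spermidine added together at seeding, 24 h exposure. Extraction in HClO4/NaCl, fluorimetric quantitation, normalized to protein. Mean of three determinations (±15%).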

[13] = tested on: L1210; test: Inhibition of [14C]SPD uptake by the compound in 5 min initial rate transport assay in L1210 cells; format: functional, cell-based, Mus musculus
[14] = tested on: L1210; test: Cellular uptake of conjugates in L1210 cells (control) at a concentration of 2 uM (+/-15% SEM); format: functional, cell-based; details: Mus musculus; in short: as §2
[15] = tested on: CHO-MG; test: In vitro 25% cell growth inhibition by the compound in CHO-MG cells; format: functional, Cricetulus griseus; in short: as §5
[16] = tested on: CHO; test: In vitro 25% cell growth inhibition by the compound in CHO cells; format: functional; details: Cricetulus griseus; in short: as §5
[17] = tested on: L1210; test: Cellular uptake of conjugates in L1210 cells in presence of 500 uM SPD at a concentration of 2 uM (+/-15% SEM); format: functional, cell-based; details: Mus musculus; in short: as §7
[18] = tested on: L1210; test: Cellular uptake of conjugates in L1210 cells pretreated with 5 mM DFMO at a concentration of 2 uM (+/-15% SEM); format: functional, cell-based; details: Mus musculus; in short: as §4
[19] = tested on: L1210; test: Cellular uptake of conjugates in L1210 cells in presence of 500 uM SPD at a concentration of 0.5 uM (+/-15% SEM); format: functional, cell-based; details: Mus musculus; in short: as §7
[20] = tested on: CHO-MG; test: Cellular uptake of conjugates in CHO-MG cells at a concentration of 0.5 uM (+/-15% SEM); format: functional, cell-based; details: Cricetulus griseus
In short: (§8)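 Conjugates added 24 h after seeding (1 × 10^5 cells/mL, RPMI 1640 with 10% FCS and 2 mM aminoguanidine; proline added for CHO-MG) and left for 24 h. Cells were washed in 0.14 M NaCl, sonicated in 0.2 N HClO4/2 M NaCl and held 16 h at 4 °C. Conjugate in the supernatant was measured by fluorimetry against standards and expressed per mg protein (Folin). Mean of three determinations (±15%).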

[21] = tested on: CHO-MG; test: In vitro 25% cell growth inhibition by the compound in CHO-MG cells with 5 mM DFMO addition; format: functional; details: Cricetulus griseus; in short: as §1
[22] = tested on: L1210; test: Cellular uptake of conjugates in L1210 cells (control) at a concentration of 1 uM (+/-15% SEM); format: functional, cell-based; details: Mus musculus; in short: as §2
[23] = tested on: CHO; test: Cellular uptake of conjugates in CHO cells at a concentration of 0.5 uM (+/-15% SEM); format: functional, cell-based; details: Cricetulus griseus; in short: as §8
[24] = tested on: Nucleic Acid; test: Drug concentration required to produce 50% inhibition of fluorescence bound ethidium to CT-DNA (1.26:1) (+/-SEM 5%); format: functional; details: Bos taurus
In short: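 Ethidium displacement: 1 μM CT-DNA with 1.26 μM ethidium bromide; conjugate stock added serially. Fluorescence was read at excitation 546 nm and emission 595 nm. The value is the conjugate concentration cutting DNA-bound ethidium fluorescence by 50%. Mean of three determinations (±5%).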

[25] = tested on: L1210; test: Cellular uptake of conjugates in L1210 cells pretreated with 5 mM DFMO at a concentration of 1 uM (+/-15% SEM); format: functional, cell-based; details: Mus musculus; in short: as §4
[26] = tested on: L1210; test: In vitro 25% cell growth inhibition by the compound in L1210 cells; format: functional; details: Mus musculus; in short: as §6
[27] = tested on: CHO-MG; test: Cellular uptake of conjugates in CHO-MG cells at a concentration of 2 uM (+/-15% SEM); format: functional, cell-based; details: Cricetulus griseus; in short: as §8
[28] = Ratio of cellular uptake in CHO cells to that of CHO-MG cells at 10 uM; format: functional
[29] = tested on: L1210; test: Cellular uptake of conjugates in L1210 cells in presence of 500 uM SPD at a concentration of 10 uM (+/-15% SEM); format: functional, cell-based; details: Mus musculus; in short: as §7
[30] = tested on: L1210; test: Cellular uptake of conjugates in L1210 cells (control) at a concentration of 10 uM (+/-15% SEM); format: functional, cell-based; details: Mus musculus; in short: as §2
[31] = tested on: CHO; test: Cellular uptake of conjugates in CHO cells at a concentration of 10 uM (+/-15% SEM); format: functional, cell-based; details: Cricetulus griseus; in short: as §8
[32] = tested on: CHO-MG; test: Cellular uptake of conjugates in CHO-MG cells at a concentration of 10 uM (+/-15% SEM); format: functional, cell-based; details: Cricetulus griseus; in short: as §8
[33] = Ratio of cellular uptake in CHO cells to that of CHO-MG cells 2 uM; format: functional
[34] = tested on: L1210; test: Cellular uptake of conjugates in L1210 cells pretreated with 5 mM DFMO at a concentration of 10 uM (+/-15% SEM); format: functional, cell-based; details: Mus musculus; in short: as §4
[35] = tested on: CHO; test: Cellular uptake of conjugates in CHO cells at a concentration of 2 uM (+/-15% SEM); format: functional, cell-based; details: Cricetulus griseus; in short: as §8

Row | Compound | IC50 [1] | Uptake (nM (mg of protein)-1) [2] | Ratio [3] | IC25 [4] | IC50 [5] | Uptake (nM (mg of protein)-1) [6] | IC50 [7] | IC50 [8] | IC25 [9] | IC50 [10] | IC50 [11] | Uptake (nM (mg of protein)-1) [12] | Ki [13] | Uptake (nM (mg of protein)-1) [14] | IC25 [16] | Uptake (nM (mg of protein)-1) [17] | Uptake (nM (mg of protein)-1) [18] | Uptake (nM (mg of protein)-1) [19] | Concentration for 50% ethidium displacement from DNA (C50) [24] | IC25 [26] | other results
1 | Cl.NCCCNCCCCNCCCNCCCNc1c2ccccc2nc2ccccc12 | 1.3 µM | 0.186 | 3.1 | 0.32 µM | 0.9 µM | 0.496 | 2.3 µM | 2.8 µM | 0.14 µM | 7.3 µM | 6.1 µM | 0.188 | 0.129 µM | 0.717 | 0.9 µM | 0.553 | 1.58 | 0.053 | 110 nM | 1.4 µM | IC25 ([15]; Cricetulus griseus, CHO-MG, read-out: IC25): 1.8 µM; Uptake (nM (mg of protein)-1) [20]: 0.054; IC25 [21]: 2.5 µM; Uptake (nM (mg of protein)-1) [22]: 0.307; Uptake (nM (mg of protein)-1) [23]: 0.167; Uptake (nM (mg of protein)-1) [25]: 0.728
2 | Cl.NCCCNCCCCNCCCNCCCCN=c1c2ccccc2[nH]c2ccccc12 |  | 0.193 | 3.1 |  | 0.6 µM |  | 2.3 µM | 2.3 µM | 0.16 µM |  | 7.2 µM | 0.28 | 0.083 µM | 0.491 |  |  |  | 0.094 | 110 nM | 1.1 µM | Uptake (nM (mg of protein)-1) [20]: 0.026; Uptake (nM (mg of protein)-1) [22]: 0.362; Uptake (nM (mg of protein)-1) [23]: 0.081
3 | Cl.NCCCNCCCCNCCCNCCCCCNC(=O)c1c2ccccc2nc2ccccc12 | 2 µM | 0.033 |  | 0.025 µM | 6.6 µM | 0.113 | 25 µM | 41 µM | 0.1 µM | 23 µM | 31 µM |  | 0.097 µM | 0.064 | 10.8 µM | 0.049 | 0.217 | 0.016 | 120 nM | 22 µM | Uptake (nM (mg of protein)-1) [27]: 0.032; Ratio [28]: 1.1; Uptake (nM (mg of protein)-1) [29]: 0.262; Uptake (nM (mg of protein)-1) [30]: 0.279; Uptake (nM (mg of protein)-1) [31]: 0.125; IC25 [15]: 10.5 µM; Uptake (nM (mg of protein)-1) [32]: 0.112; IC25 [21]: 6 µM; Ratio [33]: 1.1; Uptake (nM (mg of protein)-1) [34]: 0.631; Uptake (nM (mg of protein)-1) [35]: 0.034
4 | c1ccc2nc3ccccc3cc2c1 |  |  |  |  |  |  |  |  |  |  |  |  |  |  |  |  |  |  | 142000 nM |  | 
